Shown are actives, neighbours in structure and some others; about 3.7% of the full set was active somewhere.
KCNK9 block = KCNK9 potassium channel inhibitors, primary screen, HEK293 cells, thallium flux | Potassium channel subfamily K member 9 (Homo sapiens), Q9NPC2 | FluxOR thallium flux fluorescence; stronger effect = lower value | B-score at 10 µM | 310,000 tested, 1.2% active | AID 488922, 2010;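 active = ratio B-score over 3 SD below the library mean, with starting fluorescence within 5 SD of its mean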;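 note: negative B-score means less thallium flux so channel inhibition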
Target sequence (Q9NPC2 whole entry, looked up): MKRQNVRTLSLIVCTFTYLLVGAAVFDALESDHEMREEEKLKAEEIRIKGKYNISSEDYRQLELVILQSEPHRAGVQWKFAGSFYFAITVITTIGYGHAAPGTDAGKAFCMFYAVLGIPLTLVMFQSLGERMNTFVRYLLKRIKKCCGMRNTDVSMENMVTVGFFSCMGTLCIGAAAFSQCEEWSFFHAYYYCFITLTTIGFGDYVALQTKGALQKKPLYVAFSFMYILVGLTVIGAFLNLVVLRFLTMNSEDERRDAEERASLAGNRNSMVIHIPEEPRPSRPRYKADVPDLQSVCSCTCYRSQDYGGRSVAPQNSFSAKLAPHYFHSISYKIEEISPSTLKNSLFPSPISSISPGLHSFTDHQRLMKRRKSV
KCNK3 block = human KCNK3 channel inhibitors, primary screen, CHO cells, FluxOR thallium flux, B-score; Potassium channel subfamily K member 3 (Homo sapiens), O14649; FluxOR fluorescence; stronger effect = lower value; B-score at 10 µM; 340,000 tested, 0.84% active; AID 602410, 2012;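 active = B-score under library mean minus 4 SD, starting fluorescence ratio at most library mean plus 5 SD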;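 note: more negative B-score means stronger inhibition of thallium flux through KCNK3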
KCNQ1 inh = inhibitors of human KCNQ1 channel, primary screen, cell-based, thallium flux, high-throughput | Potassium voltage-gated channel subfamily KQT member 1 (Homo sapiens), P51787 | CHO-K1 KCNQ1, FluxOR thallium flux fluorescence; stronger effect = higher value | B-score at 10 µM | 310,000 tested, 1.3% active;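 active = compounds whose thallium flux B-score, printed positive for inhibition, exceeds three library SD while starting fluorescence stays within three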;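 note: channel opened by potassium depolarization with thallium stimulus after 20 min compound exposure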
Kir21 block = inhibitors of mouse Kir2.1 inward-rectifier potassium channel. B-score at 10 µM. HEK293-Kir2.1, FluxOR thallium flux fluorescence; stronger effect = lower value. Inward rectifier potassium channel 2 (Mus musculus), P35561. 310,000 tested, 0.85% active. AID 1672, 2009;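 active = fluorescence ratio B-score at or below minus 3 SD of library scores, with starting-brightness B-score within 2 SD, cut at about -4.2 in these data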;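 note: channel flux triggered by added potassium and thallium sulfate stimulus; B-score of peak minus minimum fluorescence over baseline after thallium stimulus; more negative B-score means stronger Kir2.1 block with less thallium influx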
KCNQ1 pot = potentiators or activators of KCNQ1 channel, primary screen, cell-based, thallium flux, high-throughput; B-score at 10 µM; 310,000 tested, 0.35% active; CHO-K1 KCNQ1, thallium flux FluxOR fluorescence; stronger effect = higher value;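 active = fluorescence ratio B-score, a plate-corrected score, at least three library SD, with initial intensity B-score within 5 SD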
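Assay system: stable KCNQ1 CHO-K1 line; medium: assay buffer, equal DMSO in all wells; timing: 90 min dye loading and 20 min compound exposure, both at room temperature; technique: kinetic FluxOR thallium fluorescence, 10-s 1-Hz baseline, 110-s post-stimulus read; read-out basis: B score of baseline-normalized fluorescence ratio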
hERG rescue = hERG rescue from dofetilide block, primary screen, cell-based, CHO-hERG, FluxOR thallium flux, dofetilide IC70 | AID 1511, 2009 | Voltage-gated inwardly rectifying potassium channel KCNH2 (Homo sapiens), Q12809 | 310,000 tested, 0.51% active | dofetilide IC70 present | activation (rescue from dofetilide block), less the hit threshold, % at 10 µM;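 active = activation above the mean of controls blocked by dofetilide plus 5 SD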;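 note: thallium influx through hERG after potassium depolarization seen as dye fluorescence rise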
An asterisk follows results filed as active; i = inactive; / = no result shown.

SMILES	KCNK9 block	KCNK3 block	KCNQ1 inh	Kir21 block	KCNQ1 pot	hERG rescue
Cc1cc(C(C#N)c2ccc(Cl)cc2)c(Cl)cc1NC(=O)c1cc(I)cc(I)c1O (configuration not stated)	i	i	i	-0.73	8*	-26.2
COCCNC(=O)Cn1cc(/C=C(\C#N)C(=O)NC2CCCC2)c2ccccc21	i	i	i	0.68	i	-1.7
Cc1ccc(S(=O)(=O)N2CCN(C(=O)CSC(=S)N3CCCC3)CC2)c(C)c1	/	i	/	/	/	/
CC(C)C(=O)Nc1nnc(S(=O)(=O)N(C)c2ccc(Cl)cc2)s1	i	i	i	-1.11	i	-1.9
N=c1c2c(-c3ccccc3)c(-c3ccccc3)n(Cc3ccccc3)c2ncn1CCO	i	i	i	-8.56*	i	-31.8
CCOc1cc(N2CCOCC2)c(OCC)cc1NC(=O)COc1cccc(CC)c1	/	i	/	/	/	/
CC(=NC1CCCC1)c1c(C)[nH]n(-c2nc3ccccc3s2)c1=O	i	i	i	-0.82	i	6.2*
COc1ccc(CCC(C)NCc2ccc(Cl)c(Cl)c2)cc1 (configuration not stated)	i	i	i	-4.47*	i	-16.5
Cc1ccc(-c2csc(NCCn3c(C)nc4cc(C(F)(F)F)ccc43)n2)cc1	/	i	/	/	/	/
C[C@@H](CC#N)CN1CC[C@H](C(C)(C)C)CCC1=O	i	i	i	-1.22	i	5.0*
CCCN(CCC)C1=N/C(=C\c2ccco2)C(=O)N1c1ccccc1	-7.7*	i	i	-2.13	i	-5.2
CC1(C)CCC(=O)N2CC[C@H]3C[C@H](OC(=O)Nc4ccc5c(c4)OCO5)C[C@@H]1[C@H]32	-8.04*	i	i	-1.37	i	-8.8
O=C(c1ccc([N+](=O)[O-])cc1)N1CCC(Cc2ccccc2)CC1	-7.42*	i	i	0.13	i	-10.1
COc1ccc(O)c(CN2CCCC(C(=O)Nc3cccc(-n4cccn4)c3)C2)c1 (configuration not stated)	i	i	i	-1.75	i	-10.5
Cc1cc(C(C)(C)C)ccc1OC(=O)C1=CC=CN2CCS(=O)(=O)N=C12	/	i	/	/	/	/
c1ccc(CC2CCN(Cc3ccccn3)CC2)cc1	i	i	i	0.92	i	-8.0
Cc1ccc(-n2cc(CN3CCC(CO)(Cc4cccc(C(F)(F)F)c4)CC3)cn2)cc1	i	i	i	-2.46	i	-23.3
COc1ccc(C(=O)COC(=O)c2cnc(C)cn2)c(OC)c1	i	i	i	1.55	i	-3.0
c1ccc(CNCCC(Cc2ccccc2)c2ccco2)cc1 (configuration not stated)	i	i	i	-11.8*	i	-13.7
COc1ccc(C(=O)C2CCCN(C3Cc4ccccc4C3)C2)c(OC)c1 (configuration not stated)	i	i	i	-1.08	i	-8.9
NC(=O)CC(NC(=O)c1cccc(Br)c1)c1ccc(N2CCN(c3ccccn3)CC2)c([N+](=O)[O-])c1 (configuration not stated)	i	i	i	-1.25	i	-1.8
Cc1cccc2sc(NC(=O)C3CC3)nc12	i	i	i	0.92	i	-4.6
Cc1cc(NS(=O)(=O)c2ccc(Nc3nc(-c4sc(NC(=O)c5ccccc5)nc4C)cs3)cc2)no1	i	/	7*	-4.29*	i	-15.6
N#Cc1nc(-c2ccccc2Cl)oc1NCc1ccco1	-7.49*	i	i	-0.53	i	-2.3
O=C(Nc1ccccc1)C(=O)Nc1ccccn1	i	i	i	-0.31	i	-8.1
CC(C)(C)c1ccc(C(CC(=O)O)NC(=O)Cc2ccc(Cl)cc2)cc1 (configuration not stated)	i	i	i	-0.25	i	-4.0
CCCN1C(=O)C(=O)c2cc(Cl)ccc21	/	i	/	/	/	/

Screening data from PubChem.
